Screens (PubChem)
Hits are enriched below; roughly 1.8% of the tested compounds scored in any of these assays.
CHRM5 antagonist = CHRM5 antagonism in calcium assay | actives 0.59% (n = 360,000) | CHO-hM5 cells, Fluo-8 calcium fluorescence, ACh EC80 | inhibition, % at 3 µM | P08912;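 active = inhibition above a per-plate cutoff, the mean of that plate's test compounds plus 3 SD, cut at about 27% in these data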;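 also: 0% = acetylcholine EC80 with DMSO and 100% = DMSO without agonist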
Target sequence (P08912 whole entry, looked up): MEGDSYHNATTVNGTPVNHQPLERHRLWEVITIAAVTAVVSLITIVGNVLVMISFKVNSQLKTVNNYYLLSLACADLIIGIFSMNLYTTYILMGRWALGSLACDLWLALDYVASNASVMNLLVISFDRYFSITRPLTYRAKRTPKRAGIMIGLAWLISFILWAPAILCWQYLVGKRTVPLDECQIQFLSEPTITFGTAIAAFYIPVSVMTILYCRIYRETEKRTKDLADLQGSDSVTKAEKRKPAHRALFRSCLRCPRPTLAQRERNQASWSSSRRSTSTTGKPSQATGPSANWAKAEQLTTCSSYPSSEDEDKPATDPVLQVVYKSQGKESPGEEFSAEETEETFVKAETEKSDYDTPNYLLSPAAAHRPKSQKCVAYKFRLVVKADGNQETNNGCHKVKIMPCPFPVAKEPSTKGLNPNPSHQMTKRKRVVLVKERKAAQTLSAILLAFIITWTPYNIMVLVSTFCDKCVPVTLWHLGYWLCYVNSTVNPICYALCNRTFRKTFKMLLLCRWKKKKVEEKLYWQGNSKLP
M5 PAM = positive allosteric modulators of human muscarinic M5 receptor. activation, % at 3 µM. actives 0.3% (n = 360,000). CHO-K1 hM5, Fluo-8 calcium, ACh EC20 PAM; 0% = ACh EC20, 100% = ACh EC100. P08912;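 active = activation above the run cutoff, the mean activation of all test compounds plus 3 SD, cut at about 18% in these data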
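Assay system: CHO-K1 hM5 cells / Incubation: Fluo-8 loading 80 min at 37 °C plus 30 min room temperature / Technique: Fluo-8 calcium dye fluorescence, kinetic read / Repeats: single replicate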
CHRM5 agonist = agonists of human muscarinic M5 receptor (CHRM5) | P08912 | CHO-K1 hM5 cells, Fluo-8 calcium fluorescence; 0% DMSO wells, 100% maximal acetylcholine response | activation, % at 3 µM | actives 0.19% (n = 360,000) | AID 624037;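 active = activation above the run's mean over test compounds plus 3 SD, cut at about 23% in these data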;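 also: signal is peak over basal fluorescence ratio across the kinetic read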
CHRM4 antagonist = blocks acetylcholine activation of human M4 receptor. P08173. AID 624125. actives 0.73% (n = 360,000). CHO-hM4 cells, ACh EC80, Fluo-8 calcium fluorescence. inhibition, % at 3 µM;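 active = inhibition above its plate's cutoff, the mean inhibition of sample wells plus 3 SD, cut at about 27% in these data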;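 also: 0% = acetylcholine EC80 with DMSO and 100% = DMSO without agonist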
CHRM4 PAM = CHRM4 positive allosteric modulation; P08173; CHO-K1 hM4/Gqi5, Fluo-8 calcium fluorescence, ACh EC20; 0% = ACh EC20, 100% = maximal ACh; activation, % at 3 µM; actives 0.4% (n = 360,000); AID 624126;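 active = activation above its plate's cutoff, the mean activation of sample wells plus 3 SD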
M4 ag = CHRM4 agonism in calcium assay | P08173 | CHO-K1 hM4/Gqi5, Fluo-8 calcium fluorescence; vehicle 0%, full acetylcholine response 100% | activation, % at 3 µM | actives 0.14% (n = 360,000) | AID 624127;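 active = activation above the run mean over all test wells plus 3 SD, cut at about 32% in these data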;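 also: peak over basal fluorescence ratio per well then scaled between controls; 0% = DMSO wells and 100% = acetylcholine at EC100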
* marks the source's active call; other numbers are inactive results.

SMILES	CHRM5 antagonist	M5 PAM	CHRM5 agonist	CHRM4 antagonist	CHRM4 PAM	M4 ag
O=C1NC(=O)C(Cc2ccc(Cl)cc2)(c2ccccc2)N1 (centres undefined)	0.0	-0.6	2.9	-8.1	-1.4	2.2
CC(C)c1ccc2c(c1)C(N1CCN(C)CC1)Cc1cccnc1S2 (centres undefined)	5.1	-12.7	-19.6	-10.7	-3.5	0.7
CCCCNS(=O)(=O)c1ccc(NC(=O)Cc2ccccc2[N+](=O)[O-])cc1	0.1	1.0	0.8	0.5	1.2	3.6
COc1ccc(NS(=O)(=O)c2ccc(C)c(C(=O)NCC(c3ccco3)N(C)C)c2)cc1 (centres undefined)	-3.2	0.1	5.8	-11.5	2.8	2.6
CCCN1C(=O)c2cccc3c(N4CCCCC4)ccc(c23)C1=O	6.5	-3.2	4.2	2.4	-2.8	1.8
COc1ccc(C(O)c2nc(-c3ccc(F)c(Cl)c3)cs2)cc1 (centres undefined)	-0.4	-1.1	0.7	1.2	7.3	4.8
Cc1ccc(NS(=O)(=O)c2cc(OCC(N)=O)c(C)cc2Cl)cc1C	-5.0	15.4	34.1*	14.6	13.3	4.4
CCN(C(=O)COC(=O)c1ccccc1Oc1ccccc1)c1c(N)n(Cc2ccccc2)c(=O)[nH]c1=O	13.2	-4.7	-0.4	-6.4	24.8*	1.8
Cc1ccccc1C1CC(=O)c2ccccc2C1C (centres undefined)	0.9	2.8	-4.4	-17.3	-0.1	-1.8
Cc1sc2ncnc(N3CCN(CCOc4ccc(Cl)cc4)CC3)c2c1C	32.2*	-25.1	2.9	11.3	0.2	12.1
CCN(C(=O)c1cccs1)c1nc(-c2ccc(OC)cc2)cs1	-10.1	5.4	-1.4	-5.1	4.4	0.4
COc1ccc(NC(=O)C2CCCN(CCCc3ccccc3)C2)cc1OCC(C)C (centres undefined)	7.8	-2.0	-10.8	28.5*	-18.1	31.7
C/C(=N\NC(=O)CNC(=O)c1cccc(F)c1)c1ccc2ccccc2c1	22.7	-7.3	-4.8	39.7*	-10.5	-1.1
CNC(=O)Nc1ccccc1C(=O)NCc1ccccc1	-2.9	1.3	-2.4	86.6*	9.9	-3.2
O=C(CSc1cc(Cl)ccc1Cl)NCCN1C(=O)CSC1=O	4.9	2.5	-0.9	5.9	-0.9	0.3
S=c1[nH]nc(-c2cccnc2)n1C1CCCCC1	11.1	3.8	-3.8	-1.4	25.8*	1.2
CCc1nccn1CCC(=O)NC1CC(C)(C)Cc2c1cnn2-c1cccc(F)c1 (centres undefined)	5.9	-3.9	-5.1	-4.8	-0.3	2.2
Cc1ccc(C2=N/C(=C/N3CCOCC3)C(=O)O2)cc1	-4.4	38.4*	-0.1	-4.7	3.1	-0.1
CCN(CC)c1ccc2cc(-c3nc4ccccc4[nH]3)c(=O)oc2c1	36.4*	-29.0	119.0*	25.3	-19.1	552.2*
COc1ccc(NS(=O)(=O)c2ccc3c(c2)OCCO3)cc1OC	28.8*	-13.4	7.8	-4.9	-3.8	15.2
COC(=O)c1cn(Cc2ccccc2C)nn1	-7.7	7.4	-2.1	-6.5	22.2*	1.8
O=C(Nc1ccccc1)OC1CCCCc2cccnc21 (centres undefined)	18.1	-10.9	-4.1	2.5	-20.3	10.7
Cc1ccc(Sc2ccc(S(=O)(=O)Nc3ccc(CC(=O)O)cc3)cc2)cc1C	10.0	-0.5	-3.5	1.9	3.9	-0.9
CCCN(CCO)CCCc1ccccc1	-3.0	6.2	-4.3	7.0	5.9	0.8
CC(C[N+](C)(C)C)OC(=O)C1(c2ccccc2)CCCC1 (centres undefined)	42.0*	-31.7	-21.6	22.4	-44.0	0.7
SMILES	CHRM5 antagonist	M5 PAM	CHRM5 agonist	CHRM4 antagonist	CHRM4 PAM	M4 ag
Cn1nnc(NC(=S)NC(=O)Cc2ccccc2)n1	0.0	2.7	1.2	7.3	-3.3	0.7
COc1ccc(NS(=O)(=O)c2ccc(N3CCCC3=O)cc2)cn1	28.0*	-20.5	2.8	12.8	-16.8	20.7
CN(C)CCCNC(=O)c1cccc(-c2cnc3cccnn23)c1	-0.5	-0.5	-0.1	-12.8	7.4	-0.2
OCC1=C[C@@H](O)[C@@H]2C=CO[C@@H](O[C@@H]3O[C@H](CO)[C@@H](O)[C@H](O)[C@H]3O)[C@H]12	5.6	-2.4	0.1	4.2	4.1	1.2
CC(C)NC(=O)c1ccc2c(=O)n(C3CCCC3)c(=S)[nH]c2c1	-1.1	0.6	-1.7	4.2	6.8	0.3
C[N+](C)(C)CCOC(=O)C1(c2ccccc2)CCCC1	99.1*	-15.3	-11.8	97.5*	-13.8	0.6
OC1(CC#CCN2CCCCC2)c2ccccc2-c2ccccc21	11.0	-18.2	-20.0	10.2	-34.8	0.4
Cc1ccn2c(=O)c(NC(=O)c3ccc(Br)o3)c(C)nc2c1	1.6	-7.0	0.4	6.8	22.6*	0.9
COc1ccccc1/C=C(\NC(=O)c1cccc(C)c1)C(=O)Nc1ccccn1	11.4	13.2	-1.9	26.8*	27.5*	8.1
COc1ccccc1/C=C1\SC(=S)N(C(C(=O)O)c2ccccc2)C1=O (centres undefined)	1.5	-0.9	-6.2	-7.2	0.4	-0.7
COc1cc(NC(=O)CSc2nc3[nH]ncc3c(=O)n2-c2ccccc2)cc(OC)c1OC	4.2	3.1	4.4	-5.3	3.3	0.4
COC(=O)C1=C(C)N(CCc2ccc(OC)c(OC)c2)C(=O)C1	21.5	27.9*	-2.6	-14.9	-5.6	4.0
O=C(O)CN1C(=O)NC2(CCOc3ccccc32)C1=O (centres undefined)	-1.4	6.0	-0.7	-1.0	-1.1	-0.1
FC(F)Oc1ccc(NC(=S)NCc2ccccc2)cc1	13.2	-10.5	-0.8	-1.9	-4.9	5.1
COCCN1C(=O)CSCC1(C)C(=O)NC(C)C (centres undefined)	8.7	-5.3	-1.0	-0.1	0.7	0.0
CCCCNc1c(-c2cccc(-c3ccc(OC)cc3)c2)nc2cc(C)ccn12	27.8*	-32.4	-7.2	41.5*	-13.1	15.2
